Here are results for 7 compounds from ChEMBL document CHEMBL1127473, “Estrone sulfamates: potent inhibitors of estrone sulfatase with therapeutic potential” (J Med Chem, 1994).

pIC50: −log10 of the molar value. Activity calls are given as the source filed them. The calls are words filed in the database; no cut-off is given here.

Experiment [1] concerns the target T1, Steryl-sulfatase (Homo sapiens) (UniProt P08842).
T1 sequence (whole entry): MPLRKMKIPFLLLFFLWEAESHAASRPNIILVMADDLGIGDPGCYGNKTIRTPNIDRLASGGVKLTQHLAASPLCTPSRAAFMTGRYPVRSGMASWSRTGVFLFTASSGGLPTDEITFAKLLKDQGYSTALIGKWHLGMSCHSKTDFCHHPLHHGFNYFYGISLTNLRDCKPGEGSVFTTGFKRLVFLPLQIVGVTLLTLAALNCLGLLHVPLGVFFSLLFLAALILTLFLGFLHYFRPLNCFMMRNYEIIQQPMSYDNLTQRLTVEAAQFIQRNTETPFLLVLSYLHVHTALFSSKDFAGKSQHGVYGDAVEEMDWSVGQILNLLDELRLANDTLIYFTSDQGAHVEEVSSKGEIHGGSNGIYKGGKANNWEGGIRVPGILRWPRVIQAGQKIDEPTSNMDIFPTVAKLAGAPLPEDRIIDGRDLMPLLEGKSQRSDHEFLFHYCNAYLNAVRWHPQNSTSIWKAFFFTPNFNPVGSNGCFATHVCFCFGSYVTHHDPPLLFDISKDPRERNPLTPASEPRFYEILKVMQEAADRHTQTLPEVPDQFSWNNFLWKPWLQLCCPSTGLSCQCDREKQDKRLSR
Put plainly: Tested for inhibition of estrone sulfatase in MCF-7 breast cancer cells using 2 nM substrate concentration at 10 uM. Conditions: MCF7. The class given is cell-based.

Experiment [2] has as its target T1, Steryl-sulfatase (Homo sapiens). Put plainly: Tested for inhibition of estrone sulfatase in MCF-7 breast cancer cells using 2 nM substrate concentration at 1 uM. The experiment is classed as cell-based. Particulars: MCF7.
The next experiment concerns the target T2, Steryl-sulfatase (Homo sapiens, UniProt P08842).
T2 sequence (P08842 whole entry): T1 sequence (whole entry)
Description: Tested for inhibition of estrone sulfatase in placental microsomal preparation (100000 g pellet) using substrate concentration of 20 uM. The experiment is classed as microsomes, Placenta. In a few lines:
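Placental microsomal preparation (100 000-g pellet) assayed with saturating [3H]estrone sulfate substrate (20 μM); IC50 derived for sulfatase inhibition.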

The target of experiment [3] is T1, Steryl-sulfatase (Homo sapiens). Put plainly: Tested for inhibition of estrone sulfatase in MCF-7 breast cancer cells using 2 nM substrate concentration at 0.1 uM. The class given is cell-based. Conditions: MCF7.
Experiment [4] has the same target. Put plainly: Tested for inhibition of estrone sulfatase in MCF-7 breast cancer cells using 2 nM substrate concentration at 1 uM; NI=No inhibition. Conditions: MCF7. The experiment is classed as cell-based.
Experiment [5] has the same target. Put plainly: Tested for inhibition of estrone sulfatase in MCF-7 breast cancer cells using 2 nM substrate concentration at 10 uM; NI=No inhibition. The class given is cell-based. Conditions: MCF7.
Experiment [6] has the same target. Description: Tested for enzyme activity recovered after 20h in MCF-7 breast cancer cells at 1 uM. Conditions: MCF7.
Experiment [7] has the same target. Conditions: MCF7; 1 uM.

Consider `CSP(=O)(O)Oc1ccc2c(c1)CC[C@@H]1[C@@H]2CC[C@]2(C)C(=O)CC[C@@H]12`, for which the inhibition came to 96% in experiment [1], 74% in experiment [2] and 52% in experiment [3]. The compound further gave a pIC50 against Steryl-sulfatase of 4.37.
For `CN(C)S(=O)(=O)Oc1ccc2c(c1)CCCC2`, the inhibition entry in experiment [4] and in experiment [5] was “inactive” throughout.
Regarding `CNS(=O)(=O)Oc1ccc2c(c1)CCCC2`, the inhibition in experiment [1] is 22%.
As for `NS(=O)(=O)Oc1ccc2c(c1)CCCC2`, the inhibition turned out to be 97% in experiment [1] and 47% in experiment [2].
For `CN(C)S(=O)(=O)Oc1ccc2c(c1)CCC1[C@@H]2CC[C@]2(C)C(=O)CC[C@@H]12` (single isomer, unassigned), in experiment [6], the % activity recovered worked out at 80%. The figures for the inhibition in experiment [1], in experiment [2] and in experiment [3] were 90%, 87% and 79%, respectively.
For `CNS(=O)(=O)Oc1ccc2c(c1)CCC1[C@@H]2CC[C@]2(C)C(=O)CC[C@@H]12` (single isomer, unassigned), the % activity recovered in experiment [6] is above 50%. Besides, the inhibition in experiment [1] came out at 93%; in experiment [2] it was 87%.
As for `C[C@]12CC[C@@H]3c4ccc(OS(N)(=O)=O)cc4CCC3[C@@H]1CCC2=O` (single isomer, unassigned) [EMATE], the “% activity recovered” value in experiment [7] was “inactive”. Further, the inhibition in experiment [1], in experiment [2] and in experiment [3] was above 99% each time. In addition, the pIC50 at Steryl-sulfatase is 7.10.
